Active and inactive are the calls of the source. No cut-off for these calls is given here.
Key:
[1] = tested on: MDA-MB-231; assay: Cytotoxicity against human MDA-MB-231 cells at 10 ug/ml after 4 hrs by MTT assay; type: functional
In short: (§1)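 MTT assay in 96-well plates, 10^4 cells per well, attached overnight. Cells were exposed to compound diluted in medium from 10 mg/mL DMSO stocks (vehicle control 0.2% DMSO) at 37 °C, 5% CO2, for 4 h, then changed to fresh DMEM. MTT (0.5 mg/mL) was added for 3 h at 37 °C in the dark. Formazan was dissolved in DMSO and read at 540 nm; results given as inhibitory rate.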

[2] = tested on: HeLa; assay: Cytotoxicity against human HeLa cells at 10 ug/ml after 4 hrs by MTT assay; type: functional, cell-based; in short: as §1

Row | Structure (SMILES) | Activity [1] | Activity [2]
1 | C[C@@H]1CC(=O)O[C@H]1/C(CO)=C1\Oc2cccc(O)c2C1=O [PHOTINIDE C] | 23.1% | inactive
2 | COc1cccc2c1C(=O)/C(=C(/CO)[C@@H]1OC(=O)C[C@H]1C)O2 [PHOTINIDE B] | 24.2% | inactive
3 | C[C@@H]1CC(=O)O[C@H]1/C(CO)=C1/Oc2cccc(O)c2C1=O [PHOTINIDE D] | 24.4% | inactive
4 | COc1cccc2c1C(=O)/C(=C(\CO)[C@@H]1OC(=O)C[C@H]1C)O2 [PHOTINIDE A] | 24.4% | inactive
5 | COc1cccc2c1C(=O)[C@@]1(O2)O[C@]1(CO)[C@@H]1OC(=O)C[C@H]1C | Active | inactive
6 | COc1cccc2c1C(=O)[C@]1(O2)O[C@@]1(CO)[C@@H]1OC(=O)C[C@H]1C | 24.6% | inactive

Source: ChEMBL document CHEMBL1151954, “Photinides A-F, cytotoxic benzofuranone-derived gamma-lactones from the plant endophytic fungus Pestalotiopsis photiniae” (2009)
